Screening results deposited in PubChem BioAssay by several laboratories.
PTK2B oligo ant: antagonists of Pyk2 self-association, primary screen, Q293 cells, FERM NanoBiT luminescence, HTS; 0.83% of 99,000 active; z-score (the deposit names both 25 µM and 10 µM); Protein-tyrosine kinase 2-beta (Homo sapiens), Q14289; AID 1347419, 2020; hits give low values;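 active = Z-score of -3 or lower, scaled per plate to the spread of control and sample wells; inactive = z-score above -3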;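 note: negative z-score means lost luminescence so less FERM oligomerization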
PLK1 inh: human PLK1 kinase inhibitors, primary screen, biochemical, TR-FRET; Serine/threonine-protein kinase PLK1 (Homo sapiens), P53350; recombinant PLK1 kinase, TR-FRET peptide phosphorylation; inhibition, % at 10 µM; 0.53% of 97,000 active; AID 619, 2007;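 active = inhibition of 50% or more in the single-concentration screen; inactive = inhibition below 50%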
Target sequence (P53350 whole entry, looked up): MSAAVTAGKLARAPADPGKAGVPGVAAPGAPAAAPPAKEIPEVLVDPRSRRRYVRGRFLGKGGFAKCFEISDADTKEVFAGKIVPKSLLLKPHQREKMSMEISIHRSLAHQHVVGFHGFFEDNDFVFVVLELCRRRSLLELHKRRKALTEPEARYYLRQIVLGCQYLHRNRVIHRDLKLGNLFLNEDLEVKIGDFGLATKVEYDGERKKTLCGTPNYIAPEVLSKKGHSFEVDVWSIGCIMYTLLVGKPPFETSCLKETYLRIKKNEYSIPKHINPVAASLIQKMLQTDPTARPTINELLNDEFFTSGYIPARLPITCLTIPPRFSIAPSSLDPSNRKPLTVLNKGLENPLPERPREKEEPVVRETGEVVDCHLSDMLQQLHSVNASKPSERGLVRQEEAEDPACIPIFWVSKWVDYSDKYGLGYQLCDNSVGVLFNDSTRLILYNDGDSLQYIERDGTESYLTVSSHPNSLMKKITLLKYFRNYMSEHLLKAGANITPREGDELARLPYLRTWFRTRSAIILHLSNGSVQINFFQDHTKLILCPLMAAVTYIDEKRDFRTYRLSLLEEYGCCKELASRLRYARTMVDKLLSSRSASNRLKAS
Plk1 PBD FP: Plk1 polo box domain binding inhibitors, primary screen, biochemical, fluorescence polarization; 0.13% of 97,000 active; inhibition, %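 (tested at about 20 µM)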; Plk1 PBD phosphopeptide binding; in the data active = inhibition above about 34%, passing the limit was not always enough
Rev-RRE block: HIV-1 Rev-RRE binding inhibitors, primary screen, biochemical, FRET, protein-RNA interaction. Rev peptide-RRE RNA binding. inhibition, % at 8 µM. 0.79% of 97,000 active. AID 704, 2007. P05866;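 active = inhibition above the screen-wide mean plus 3 SD, cut at about 35% in these data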
Target sequence (P05866 whole entry, looked up): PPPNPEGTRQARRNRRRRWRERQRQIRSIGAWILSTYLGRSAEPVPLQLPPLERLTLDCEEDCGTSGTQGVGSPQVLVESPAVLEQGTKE
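Material: labelled RRE RNA duplex and labelled Rev peptide / Buffer or medium: HEPES pH 7.5 salt buffer with EDTA / Compound dosing: single point, 8 µM final nominal compound concentration / Benchmarks: DMSO low control, neomycin B high control / Timing: 5 min preincubation and 15 min binding, 25 °C / Technique: FRET fluorescence readout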
Cav32 inh: Cav3.2 calcium influx blockers – cell-based, Fluo-4 calcium fluorescence, FDSS, MLSMR library, primary screen; B-score at 10 µM; Voltage-dependent T-type calcium channel subunit alpha-1H (Homo sapiens), O95180; 4% of 100,000 active; AID 449739, 2010; Cav3.2-expressing cells; hits give low values;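 active = single-dose well whose peak fluorescence ratio is a statistical outlier from its plate by either plate-standardised score or position-corrected B-score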
FAK inh: FAK kinase inhibitors, primary screen, biochemical | Focal adhesion kinase 1 (Homo sapiens), Q05397 | biochemical FAK kinase activity assay | inhibition, %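 (tested at 7 µM)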 | 0.84% of 97,000 active | AID 727, 2007; in the data active = inhibition above about 19%
PLK1 inh conf: PLK1 kinase activity inhibitors, confirmation, biochemical, TR-FRET, duplicate runs. inhibition, % at 10 µM. AID 744, 2007. shares compounds with PLK1 inh. 20% of 210 active. recombinant PLK1 kinase, TR-FRET peptide phosphorylation;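 active = inhibition at or above 50% in each of two repeat confirmation tests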
Plk1 interf: compound interference with Plk1 assay readout, artefact control for Plk1 kinase inhibitor project, biochemical, TR-FRET, compound added post-reaction; shares compounds with PLK1 inh; inhibition (interference), % at 10 µM; 210 tested, under 10 active; AID 756, 2007;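 active = both duplicate runs show 50% or greater inhibition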
Large screens that a line does not name were inactive (follow-up assays come after a bar, where shown). An excerpt weighted towards active compounds, which were near 5.8% of everything screened.

COC(=O)c1c(-c2ccc(Br)cc2)noc1N	PLK1 inh 77 | PLK1 inh conf 63 | Plk1 interf inactive
Brc1ccc(Oc2nnnn2-c2ccccc2)cc1	PLK1 inh 74.5 (no result: PTK2B oligo ant) | PLK1 inh conf inactive | Plk1 interf inactive
COc1cccc(C(=O)n2cnnc2N)c1OC	PLK1 inh 128 | PLK1 inh conf inactive | Plk1 interf inactive
CC1Cc2nc(SCC(=O)Nc3nccs3)n(C)c(=O)c2S1 (stereo unspecified)	PLK1 inh 73 (no result: PTK2B oligo ant) | PLK1 inh conf 64 | Plk1 interf inactive
Brc1ccc2ncnc(NCc3ccco3)c2c1	none
O=C(CCC(=O)c1ccc(Cl)cc1)OCC(=O)c1ccccc1	PLK1 inh 125.8 | PLK1 inh conf inactive | Plk1 interf inactive
C=CCSc1nnc(-c2cc(Br)ccc2N)c(=O)[nH]1	PLK1 inh 71.0 (no result: PTK2B oligo ant, Cav32 inh) | PLK1 inh conf inactive | Plk1 interf inactive
CC(C)OP(C)(=O)CN1CCN(CP(C)(=O)OC(C)C)CC1 (stereo unspecified)	none
CCOC(=O)c1ccccc1NC(=O)CSc1nc2ccccc2o1	none (no result: PLK1 inh, Plk1 PBD FP, Rev-RRE block, FAK inh)
Cc1cc(C)c(C2=CC(c3ccccc3)n3ncnc3N2)cc1C (stereo unspecified)	none (no result: PTK2B oligo ant, PLK1 inh, Plk1 PBD FP, Rev-RRE block, FAK inh)
CCC(C)(C)C1CCC(=NNC(=O)c2ccoc2C)CC1 (stereo unspecified)	none
Cc1csc(SCC(=O)Nc2ncc(Cl)c(C)c2Cl)n1	none
Cn1c(NC(=O)c2ccccc2C(F)(F)F)cc(=O)n(C)c1=O	PLK1 inh 76 (no result: PTK2B oligo ant) | PLK1 inh conf inactive | Plk1 interf inactive
NC1(N)OC(CN2C(=O)c3ccccc3C2=O)CS1 (stereo unspecified)	PLK1 inh 116 | PLK1 inh conf inactive | Plk1 interf inactive
CCOCCCNC(=O)C1CCN(C(=O)Nc2ccc(Cl)cc2)CC1	none
CCn1c(SCc2ccc(F)cc2)nnc1C1CCN(S(=O)(=O)c2ccc(OC)cc2)CC1	none
N#Cc1c(-c2ccccc2)nc(-c2ccccc2)[nH]c1=O	none
COC(=O)C1=NN(C(=O)c2ccc(C)cc2)C(O)(c2ccc(Cl)cc2)C1 (stereo unspecified)	Cav32 inh -3.2 (no result: PTK2B oligo ant)
N#CCCN(Cc1cccnc1)C(=O)c1ccc(S(=O)(=O)N2CCOCC2)cc1	none
CC(NC(=O)C1CC2CCCC(C1)C2=O)c1ccccc1 (stereo unspecified)	none (no result: Cav32 inh)
COc1ccc(C2OC(=O)CC2C(=O)N2CCN(c3cc(Cl)ccc3C)CC2)cc1OC (stereo unspecified)	PLK1 inh 75.8 (no result: PTK2B oligo ant) | PLK1 inh conf inactive | Plk1 interf inactive
CC(=O)Nc1c(C(=O)N2CCN(c3ncccn3)CC2)cnn1-c1ccccc1Cl	none (no result: PTK2B oligo ant, Cav32 inh)
COc1ccc(N(C(=O)c2ccc(Cl)cc2)C2=CC3CCC(C2)N3C)cc1 (stereo unspecified)	none
CCOC(=O)/C(C#N)=C\N(C)C	none (no result: Cav32 inh)
Cc1ncc([N+](=O)[O-])n1CCOC(=O)Nc1ccc(Cl)c(Cl)c1	PLK1 inh 84.5 | PLK1 inh conf 70.8 | Plk1 interf inactive
Cc1cc(C)cc(NC(=O)C2CCN(S(=O)(=O)c3c(C)n[nH]c3C)CC2)c1	none
N#CC1=C(N)NC(SCC(=O)Nc2ccccc2)=C(C#N)C12CCCCC2	Cav32 inh -5
CN=c1scc(C)n1/N=C/c1ccc(O)c(O)c1O	PLK1 inh 82 | PLK1 inh conf 85 | Plk1 interf 70
CC(C(=O)OCC(=O)Nc1ccc(S(=O)(=O)N2CCCCC2)cc1)N1C(=O)c2ccccc2C1=O (stereo unspecified)	Cav32 inh -5.7
Cc1ccccc1NC(=O)c1ccc(S(=O)(=O)N(C)C)cc1	PLK1 inh 72.3 (no result: PTK2B oligo ant, Cav32 inh) | PLK1 inh conf inactive | Plk1 interf inactive
Nc1nnc(CSCc2ccc(F)cc2)s1	none (no result: PLK1 inh, Plk1 PBD FP, Rev-RRE block, FAK inh)
COC(=O)N1CCN(S(=O)(=O)c2ccc(F)cc2)CC1	none
CN1C(=O)CSc2ccc(NC(=O)Nc3ccccn3)cc21	none
O=[N+]([O-])c1cc(Br)c(O)c(/C=N/Nc2nnnn2-c2cccc3ccccc23)c1	Cav32 inh -9.3
Cc1ccc(C(CC(=O)N2CCOCC2)c2ccco2)cc1 (stereo unspecified)	none
CC1=CC(C)(C)N2C(=O)C3(SCC(=O)N3c3ccc(O)cc3)c3cc(C)cc1c32 (stereo unspecified)	Cav32 inh -7.4
Cc1cc(C(C#N)c2cccc(Cl)c2)n2ncnc2n1 (stereo unspecified)	PLK1 inh 71.0 (no result: Cav32 inh) | PLK1 inh conf 62.9 | Plk1 interf inactive
COc1ccc(N2CC(C(=O)NC3CC(C)(C)NC(C)(C)C3)CC2=O)cc1 (stereo unspecified)	PLK1 inh 70.1 (no result: PTK2B oligo ant) | PLK1 inh conf inactive | Plk1 interf inactive
CC1(C)Cc2ccccc2-c2nnc(SCC(=O)Nc3nc4ccccc4s3)n21	none
O=C(CSc1nnc(Cc2cccs2)n1Cc1ccco1)Nc1ccc(Br)cc1	Cav32 inh -4
Cc1onc(-c2ccccc2)c1C(=O)NC(C)C	PLK1 inh 77.5 (no result: PTK2B oligo ant) | PLK1 inh conf inactive | Plk1 interf inactive
C#C[C@]1(O)CC[C@H]2[C@@H]3CCc4cc(OC5CCCC5)ccc4[C@H]3CC[C@@]21C	none (no result: PTK2B oligo ant, PLK1 inh, Plk1 PBD FP, Rev-RRE block, FAK inh)
O=C(NC1CCCC1)c1nc2c(nnn2Cc2cccc(Cl)c2)c(=O)[nH]1	none (no result: PLK1 inh, Plk1 PBD FP, Rev-RRE block, FAK inh)
CCOC(=O)c1c(C)sc(Sc2ccc(Cl)cc2[N+](=O)[O-])c1OC	none
O=C(NCc1ccc2c(c1)OCO2)c1ccc(CS(=O)(=O)c2ccc(Br)cc2)o1	PLK1 inh 76 (no result: PTK2B oligo ant) | PLK1 inh conf inactive | Plk1 interf inactive
O=C(COC(=O)CN1C(=O)c2ccccc2C1=O)Nc1ccc(S(=O)(=O)N2CCCC2)cc1	none
CN(CCNC(=O)c1cn(C)c2ccc(S(=O)(=O)N(C)C)cc2c1=O)CCc1ccccc1	PLK1 inh 75.0 (no result: PTK2B oligo ant) | PLK1 inh conf inactive | Plk1 interf inactive
CCc1ccc2c(CN3CCN(S(=O)(=O)c4ccc5c(c4)OCCO5)CC3)cc(=O)oc2c1	none
O=C(O)c1ccc2c(c1)[C@@H]1C=CC[C@@H]1[C@H](c1ccccn1)N2	PLK1 inh 71.9 | PLK1 inh conf 59.4 | Plk1 interf inactive
